Screening results deposited in PubChem by several laboratories.
This is a sample that favours compounds with a hit; in the whole collection about 4.9% have one here.
STAT1 act-1: STAT1 signaling activators, primary screen, cell-based, HTS, luciferase reporter; activation (% of control), % at 5.5 µM; actives 2.6% (n = 200,000); NIH 3T3 STAT1-luciferase reporter, IFN-gamma, luminescence; 100% = IFN-gamma alone, no compound;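 active means activation above the screen-wide mean activation plus 3 SD, cut at about 130% in these data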;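 further: raw ratio to IFN-gamma control signal so 100% means no change and 0% no light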
STAT3 act-1: IL-6 driven STAT3 reporter potentiators, primary screen, U3A cells, luciferase, luminescence, MLSCN library | IL-6 STAT3-luciferase reporter; 100% = signal with IL-6 EC80 alone | activation (% of control), % at 5.6 µM | actives 0.91% (n = 190,000) | AID 871, 2007;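 active means activation above the screen-wide mean of compound activation plus 3 SD, cut at about 130% in these data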;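 further: 0% = background luminescence of wells with medium and substrate only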
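Test system: STAT3-luciferase reporter U3A cells; Detection: reporter luminescence signal; Times: 1 h compound pre-exposure, 6 h IL-6 stimulation, 37 °C; Benchmarks: IL-6-only high control; Also added: IL-6 stimulus at 33 ng/mL final.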
STAT1 blocker: STAT1 signaling inhibitors, primary screen, cell-based, HTS, luciferase reporter | NIH 3T3 STAT1-luciferase reporter, IFN-gamma, luminescence | inhibition, % at 5.5 µM | actives 0.35% (n = 200,000) | AID 920, 2007;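 active means inhibition above a set limit, the mean inhibition across all tested compounds plus 3 SD, cut at about 34% in these data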;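 further: 0% = IFN-gamma with DMSO and 100% = IFN-gamma with 300 µM nifuroxazide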
APP 5'UTR act: activators of APP 5'UTR luciferase reporter, primary screen, SH-SY5Y cells. SH-SY5Y APP 5'UTR luciferase reporter, luminescence; zero percent = DMSO vehicle wells. activation, % at 2 µM. AID 1276, 2008. actives 1% (n = 190,000);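 active means activation above a set limit, based on mean plus 3 SD of controls, cut at about 140% in these data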
STAT3 blocker: IL-6 driven STAT3 reporter inhibitors, primary screen, U3A cells, luciferase, luminescence, MLSCN library; IL-6 STAT3-luciferase reporter; host cell line lacks STAT1; inhibition, % at 5.5 µM; actives 0.89% (n = 190,000);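 active means inhibition above the mean inhibition across all screened compounds plus 3 SD, cut at about 44% in these data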;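 further: 0% = DMSO only wells and 100% = 100 µM nifuroxazide control wells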
NF-kB expr up: activators of NF-kB expression in neurons, primary screen, cell-based, HTS; fold change at 12.5 µM; actives 1.6% (n = 190,000); human neuronal cells, NF-kB reporter expression; stronger effect = higher value; in the data active means fold change above about 3.3
STAT3 act-2: STAT3 reporter potentiators, retest of hits, confirmation, U3A cells, luciferase, luminescence; potentiation (% of control), % at 5.7 µM; actives 64% (n = 1,200); IL-6 potentiation; U3A cells lack STAT1; 100 means same as IL-6 alone; shares compounds with STAT3 act-1;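 active means percent activation of the STAT3 luciferase reporter above a set limit taken from the earlier primary screen, cut at about 130% in these data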;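 further: 0% = background signal of medium plus substrate and 100% = median of IL-6 with DMSO wells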
NFkB act STAT3ct: NF-kB reporter activators in human cells, counter-screen for STAT3 activator project; actives 11% (n = 1,200); NF-kappaB reporter activation; AID 1309, 2008; shares compounds with STAT3 act-1; activation (% of control), % at 5.7 µM; in the data active means activation above about 120%;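 further: reporter induced by TNF-alpha stimulation; 100% = median of stimulated DMSO wells and 0% = no signal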
STAT1 act-2: STAT1 reporter activators, IFN-gamma induced, counter-screen for STAT3 activator project, cell-based, NIH 3T3, luciferase luminescence; shares compounds with STAT3 act-1; NIH 3T3 STAT1-luciferase reporter; activation (% of control), % at 5.7 µM; actives 13% (n = 1,200); AID 1318, 2008;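 active means activation above the solvent-only control well mean plus 3 SD, set per screening run, cut at about 120% in these data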;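 further: 100% = IFN-gamma with DMSO median signal so 100% means no change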
The depositor's hits bear a star; . = no result given.

SMILES | STAT1 act-1 | STAT3 act-1 | STAT1 blocker | APP 5'UTR act | STAT3 blocker | NF-kB expr up | STAT3 act-2 | NFkB act STAT3ct | STAT1 act-2
COC(C(=O)NNC(=O)CCc1ccccc1)c1ccccc1 (centres undefined) | 99.0 | 97.1 | 1.3 | -6.1 | 11.6 | 1 | . | . | .
Cc1ccc(NS(=O)(=O)c2cccc([N+](=O)[O-])c2)nc1 | 102.7 | 98.0 | -5.5 | 13.2 | 4.3 | 0.98 | . | . | .
Oc1ccc(Cl)cc1/C=C/c1ccc2cccc(O)c2n1 | 87.4 | 166.5* | 13.9 | 55.5 | -74.0 | 2.19 | 155.6* | 99.8 | 92.3
Cn1c(O)c(C2=c3ccccc3=NC2=O)[nH]c1=S | 88.3 | 142.2* | 13.1 | 1.1 | -46.9 | 1.15 | 155.0* | 103.0 | 92.6
Cc1ccc(-c2c3c(nc4sc(C(N)=O)c(N)c24)CCC3)cc1 | 111.1 | 87.3 | -12.1 | 14.5 | 18.6 | 0.88 | . | . | .
COc1ccc2nc(SCC(=O)Nc3ccc(S(=O)(=O)Nc4nccc(C)n4)cc3)[nH]c2c1 | 89.8 | 101.9 | 11.1 | -5.8 | 4.2 | 1.03 | . | . | .
COC(=O)c1ccc(CC(=O)c2ccc(O)cc2O)o1 | 80.3 | 94.5 | 21.5 | 3.5 | 8.3 | 0.81 | . | . | .
c1ccc(-n2cnnc2SCc2nc3ccccc3s2)cc1 | 119.3 | 140.4* | -21.1 | 57.4 | -39.4 | 1.22 | 152.2* | 121.9* | 131.9*
Oc1cccc(C2c3[nH]c4ccccc4c3CCN2Cc2ccc3c(c2)CCO3)c1 (centres undefined) | 87.4 | 141.2* | 11.6 | 1.6 | -43.8 | 0.9 | 142.4* | 104.2 | 94.4
Oc1cccc(C2c3[nH]c4ccccc4c3CCN2Cc2ccoc2)c1 (centres undefined) | 90.2 | 137.7* | 8.5 | 6.9 | -39.8 | 1.25 | 137.3* | 102.4 | 94.1
Cc1nnc(SCc2nc3ccccc3s2)n1-c1ccccc1 | 112.0 | 146.8* | -14.9 | 85.3 | -50.7 | 1.15 | 148.8* | 112.8 | 133.7*
Clc1ccc(Nc2ncnc3c2cnn3-c2ccccc2)cc1 | 124.7 | 96.5 | -25.3 | 51.1 | 4.5 | 2.35 | . | . | .
O=C(O)c1ccccc1SCc1cn2ccccc2n1 | 102.1 | 108.6 | -2.4 | 11.4 | -7.3 | 0.96 | . | . | .
Cc1ccc(OCC(=O)c2c[nH]c3ccccc23)c([N+](=O)[O-])n1 | 116.4 | 157.9* | -19.3 | 12.7 | -58.6 | 1.11 | 164.6* | 102.9 | 106.8
CCn1c(SCc2nc3ccccc3s2)nnc1-c1ccccc1 | 116.2 | 171.2* | -17.5 | 32.9 | -77.8 | 1.29 | 145.5* | 117.0 | 133.7*
NC(=O)c1ccsc1NC(=O)C1CCCN1S(=O)(=O)c1ccc(Cl)cc1 (centres undefined) | 99.0 | 98.1 | 1.1 | 2.4 | 5.2 | 1.63 | . | . | .
